Screening results deposited in PubChem by several laboratories.
Hits are enriched below; roughly 3.7% of the tested compounds scored in any of these assays.
NPY-Y2 antag: blocks the human neuropeptide Y Y2 receptor; P49146; AID 793; inhibition, % at 2.7 µM; NPY-Y2 expressing cells, antagonist mode; 0.99% of 140,000 active; in the data active = inhibition above about 17%;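 also: 0% = vehicle with agonist challenge and 100% = reference antagonist with challenge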
Furin inh: human furin inhibition. purified furin, fluorogenic substrate cleavage. inhibition, % at 20 µM or 30 µM. 0.061% of 220,000 active. P09958. AID 463115; in the data active = inhibition above about 25%
Target sequence (P09958 108-714 limits assumed): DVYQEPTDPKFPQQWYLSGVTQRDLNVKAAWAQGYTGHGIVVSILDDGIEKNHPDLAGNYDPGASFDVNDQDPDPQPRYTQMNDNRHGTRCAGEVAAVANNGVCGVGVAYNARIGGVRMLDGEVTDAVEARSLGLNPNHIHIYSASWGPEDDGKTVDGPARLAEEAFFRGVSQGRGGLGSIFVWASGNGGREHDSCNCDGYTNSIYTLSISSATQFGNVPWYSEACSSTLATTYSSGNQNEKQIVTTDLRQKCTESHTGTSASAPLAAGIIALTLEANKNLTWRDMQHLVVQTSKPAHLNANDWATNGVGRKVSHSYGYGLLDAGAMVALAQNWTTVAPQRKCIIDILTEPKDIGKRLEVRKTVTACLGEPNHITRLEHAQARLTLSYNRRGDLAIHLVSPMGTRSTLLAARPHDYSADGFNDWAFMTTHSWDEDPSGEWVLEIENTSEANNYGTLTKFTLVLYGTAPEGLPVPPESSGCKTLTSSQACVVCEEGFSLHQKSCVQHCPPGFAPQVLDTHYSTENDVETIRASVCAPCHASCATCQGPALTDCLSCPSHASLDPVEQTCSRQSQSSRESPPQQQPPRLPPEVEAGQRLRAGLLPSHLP
KCC2 mod: modulators of human KCC2 chloride dependent transport | Q9H2X9 | KCC2 cells, thallium flux FluoZin-2 fluorescence | B-score of Tl+ flux slope (higher = more flux/activation; lower = inhibition) at 10 µM | 2.2% of 190,000 active | AID 1456;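 active = thallium flux slope and its plate-corrected score both differing from the plate sample mean at a set confidence after two filtering rounds, in either direction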;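 also: slope of fluorescence scaled to starting intensity during 10 to 20 s after thallium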
NPY-Y2 PAM-ag: potentiates or activates human NPY-Y2 receptor; P49146; cells expressing NPY-Y2, potentiator/agonist read-out; 0.45% of 220,000 active; activation, % at 3.6 µM; in the data active = activation above about 27%;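 also: cells stimulated with NPY near EC25 plus isoproterenol at EC100; 0% = vehicle plus submaximal agonist and 100% = vehicle plus saturating agonist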
NPY1 pot ag: potentiators or agonists of human neuropeptide Y receptor Y1 | P25929 | NPY-Y1 expressing cells, potentiator/agonist activation | activation, % at 3.6 µM | 0.37% of 220,000 active | AID 1304; in the data active = activation above about 33%, passing the limit was not always enough;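 also: cells stimulated with NPY at EC10 then isoproterenol at EC100; 0% = low agonist plus stimulus and 100% = saturating agonist plus stimulus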
NPY-Y1 antag: antagonists of human neuropeptide Y receptor Y1 | HEK293-CNG Y1 cells, membrane potential fluorescence; NPY at EC95, then isoproterenol | inhibition, % at 3.6 µM | 1% of 200,000 active | AID 1040;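 active = inhibition above the campaign mean inhibition of all tested compounds plus 3 SD, cut at about 20% in these data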;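 also: 0% = DMSO wells given NPY plus isoproterenol and 100% = isoproterenol alone without NPY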
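Material: HEK293 cells with Y1 receptor plus CNG channel; times: compound incubation 1 h at room temperature, readout 45 min post-stimulation; signal: fluorescence, membrane potential probe; read-out basis: fluorescence ratio normalized to % inhibition between controls; benchmarks: full-block control isoproterenol-only wells, zero-block control NPY plus isoproterenol wells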
KCC2 sec1: confirmation of human KCC2 transport modulators | HEK293-KCC2, thallium flux, FluoZin2 fluorescence; hits give high values | normalised thallium flux (F/F0 slope) at 10 µM | shares compounds with KCC2 mod | 15% of 3,700 active;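 active = thallium flux slope above the same plate's solvent-only control mean plus 3 SD; inconclusive = the two replicate wells disagree; inactive = no significant difference from solvent-only control wells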
KCC2 bumet counter: thallium flux despite bumetanide block in KCC2 cells, secondary assay 3 | shares compounds with KCC2 mod | HEK293-KCC2 + bumetanide/ouabain, thallium flux FluoZin2; hits give high values | normalized thallium flux at 10 µM | 49% of 3,700 active | AID 1714;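 active = thallium entry rate above the same plate's blocked-transporter control wells by more than 3 SD; inconclusive = the two repeat wells disagree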;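 also: raw slope of fluorescence over initial fluorescence between 10 and 20 s after thallium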
KCC2 secondary2: KCC2 (human) modulation, second secondary assay | 23% of 3,700 active | AID 1715 | normalized thallium flux at 10 µM | shares compounds with KCC2 mod | HEK293-KCC2, thallium flux FluoZin2 fluorescence; actives lie on both sides; F/F0 rise rate, 10–20 s post-thallium;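 active = thallium flux slope more than 3 SD above or below the plate's solvent-only control mean, mostly below; inconclusive = the two repeat wells disagreed; inactive = no significant shift from solvent-only controls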;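 also: raw slope with 0.1% DMSO as baseline and bumetanide as block control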
HEK counter1: parental HEK flux effect, counter-screen; 46% of 3,700 active; HEK293 parental cells, thallium flux FluoZin2, ouabain; baseline-ratio fluorescence slope, 10–20 s after thallium; AID 1716; shares compounds with KCC2 mod; thallium flux rate (normalised fluorescence) at 10 µM;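 active = thallium flux rate significantly above the same plate's solvent-only control wells, beyond their mean plus 3 SD; inconclusive = the two replicate wells gave conflicting results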
KCC2 retest ouab: confirmation of human KCC2 modulators with ouabain; shares compounds with KCC2 mod; HEK293-KCC2, thallium flux FluoZin2 fluorescence; bidirectional: low = inhibitor, high = activator; raw Tl+ flux slope (below DMSO = inhibition, above = activation) at 10 µM; 48% of 3,700 active; AID 1717;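 active = thallium flux slope beyond 3 SD from same-plate DMSO control mean in most replicates, usually higher, sometimes lower; inconclusive = repeat tests gave conflicting results; inactive = no significant difference from controls in most replicates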;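 also: slope of initial-normalized fluorescence between seconds 10 and 20 after thallium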
HEK293 Tl flux2: acts in parental HEK cells, second KCC2 counter-screen | shares compounds with KCC2 mod | HEK293 parental, thallium flux FluoZin-2 fluorescence slope | thallium flux slope at 10 µM | 33% of 3,700 active | AID 1718;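 active = thallium flux slope above the same plate's solvent-control mean plus 3 SD in both duplicate wells; inconclusive = duplicate wells that disagreed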;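 also: run without ouabain in cells lacking the KCC2 cotransporter; slope of fluorescence scaled to its starting value between 10 and 20 s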
* marks the source's active call; other numbers are inactive results; ? = inconclusive; nt = no result shown.

SMILES	NPY-Y2 antag	Furin inh	KCC2 mod	NPY-Y2 PAM-ag	NPY1 pot ag	NPY-Y1 antag	KCC2 sec1	KCC2 bumet counter	KCC2 secondary2	HEK counter1	KCC2 retest ouab	HEK293 Tl flux2
COc1c(F)c(F)c(C(=O)Nc2c(C)cc(Br)cc2C)c(F)c1F	nt	-18	0.0029	-9	-15	14	nt	nt	nt	nt	nt	nt
OCC1N=C(c2ccccn2)OC1c1ccccc1 (stereo unspecified)	3	-5	-5.8*	-5	19	1	0.0072	0.007	0.03	0.0072	0.02	0.01*
Cc1ccc2[nH]c(=O)c(C(c3nnnn3CC3CCCO3)N3CCc4ccccc4C3)cc2c1 (stereo unspecified)	1	-11	0.39	-2	-13	3	nt	nt	nt	nt	nt	nt
Cc1ccc(Cl)cc1NC(=S)N/N=C/c1cccc2ccccc12	nt	-4	30*	-22	-18	nt	0.0091	0.035*	0.033	?	0.028*	0.013
Cc1ccc(S(=O)(=O)N2CCCN(S(=O)(=O)c3ccc(C)cc3)CC2)cc1	1	-7	0.18	-1	-4	-5	nt	nt	nt	nt	nt	nt
Cc1nn(C)c(C)c1S(=O)(=O)N(CC(=O)N1CCc2ccccc2C1)c1ccc(C(C)C)cc1	0	-14	nt	3	1	-2	?	0.0049	0.025*	?	0.014*	0.0094
Cc1ccc(C(=O)N2CCCC2)cc1Br	2	-20	-3.1*	3	2	1	0.0096	?	0.034	0.0077	0.021	0.011
Cc1ccc(NC(=O)c2cc(S(=O)(=O)c3ccccc3)ccc2Cl)cc1	2	0	-0.8	-32	-26	5	nt	nt	nt	nt	nt	nt
CCOC(=O)C1C(c2cccc([N+](=O)[O-])c2)C2C(=O)NN=C2CC1(C)O (stereo unspecified)	nt	-22	0.49	3	-10	4	nt	nt	nt	nt	nt	nt
COc1ccc(C(=O)CSc2nnc(-c3ccccc3)o2)cc1	6	-22	-2.2	2	-2	8	nt	nt	nt	nt	nt	nt
CCOC(=O)N1CCN(CC(O)COC2CC(C)CCC2C(C)C)CC1 (stereo unspecified)	4	1	-0.57	-24	-22	7	nt	nt	nt	nt	nt	nt
C[C@H]1CC[C@H]2C(=O)N3[C@H](c4cccc(N5CCCC5=O)c4)[C@@H](C)CC[C@H]3C(=O)N2[C@@H]1c1cccc(N2CCCC2=O)c1	0	-5	4.9*	0	0	-5	0.0066	0.005	?	0.0077	0.018	0.011
O=c1[nH]cnc2scc(-c3ccc(Br)cc3)c12	nt	-17	nt	-7	9	6	nt	nt	nt	nt	nt	nt
CCc1ccc(NC(=S)NC(=O)c2c(-c3ccccc3Cl)noc2C)cc1	nt	-16	16*	-2	-18	nt	0.0055	0.027*	0.04*	0.028*	0.032*	0.017*
CCOC1(C)OCC(=O)[C@]2(CCC3C4CCC5=CC(=O)C=CC5(C)C4C(=O)CC32C)O1 (stereo partly specified)	1	-23	-0.12	0	10	-1	nt	nt	nt	nt	nt	nt
O=C(NC(=S)Nc1ccccc1N1CCCC1)c1cccc(F)c1	nt	4	39*	-1	-18	-1	0.0062	0.062*	0.043*	0.027*	0.046*	0.028*
CC(/C=C1\SC(=S)N(CCC(=O)Nc2nc(C)cs2)C1=O)=C\c1ccccc1	nt	-21	-0.16	6	-2	nt	nt	nt	nt	nt	nt	nt
COc1cc2nc(=S)n3[nH]c(COc4ccccc4C)nc3c2cc1OC	4	-3	-9.2*	-5	-4	6	0.0088	0.0059	0.029	0.0061*	0.01*	?
CN(C)Cc1c(O)ccc2c(-c3ccccc3)cc(=O)oc12	nt	-10	0.95	-2	-7	0	nt	nt	nt	nt	nt	nt
O=C(OCc1nnc(-c2ccccc2)o1)c1ccco1	-2	-9	nt	-13	-3	2	nt	nt	nt	nt	nt	nt
COc1ccc(CCNc2ccc(N3C(=O)CC(C)C3=O)cc2[N+](=O)[O-])cc1 (stereo unspecified)	nt	-31	-0.94	-16	-4	4	nt	nt	nt	nt	nt	nt
COCC(=O)Nc1cc(OC)ccc1OC	3	-1	nt	-2	-19	2	0.01	?	0.035	?	0.023	?
Cc1nc2c(Br)c3nc(C(F)(F)F)[nH]c3c(Br)c2[nH]1	0	0	-7.6*	7	7	-2	0.0091	0.0063	0.037	0.0045	0.021	0.012
O=C(NC(=S)N1CCN(C2CCCCC2)CC1)c1ccccc1	nt	-7	35*	-5	-4	1	0.033*	0.053*	0.047*	0.03*	0.038*	0.035*
CC(C)CCNC(=O)[C@H](CSCc1ccccc1)N1Cc2ccccc2C1=O	4	0	-4.2*	11	-14	0	0.0058*	0.0045	?	?	0.014*	0.0093
SMILES	NPY-Y2 antag	Furin inh	KCC2 mod	NPY-Y2 PAM-ag	NPY1 pot ag	NPY-Y1 antag	KCC2 sec1	KCC2 bumet counter	KCC2 secondary2	HEK counter1	KCC2 retest ouab	HEK293 Tl flux2
Cc1nc(N2CCN(Cc3ccc(Cl)cc3)CC2)c2oc3ccccc3c2n1	nt	-14	-0.57	-35	-9	nt	nt	nt	nt	nt	nt	nt
COc1ccc(/C=C/C(=O)NC(=S)N2CCN(c3ccccn3)CC2)cc1	nt	-12	5.9*	-14	-32	nt	0.0054	0.024*	0.032	0.013*	?	0.015*
Cc1cccc(Nc2nnc(SCC(=O)Nc3cccc(S(=O)(=O)N4CCCCC4)c3)s2)c1	5	-14	-5.1*	18	-8	-2	0.0072	0.0051	?	?	0.014*	0.0099
O=C(CSC1=NC(=O)C(c2ccccc2)C(=O)N1)Nc1cccc(Cl)c1 (stereo unspecified)	1	-18	nt	-12	-19	7	nt	nt	nt	nt	nt	nt
Nc1ccc(Br)c2c1C(=O)c1ccccc1C2=O	-5	-18	-3.8*	32	34	-8	?	?	0.032	?	0.018	0.011
O=S(=O)(c1ccc(Cl)cc1)N(CCCN1CCOCC1)Cc1cccs1	nt	-34	nt	6	21	-2	0.017	0.0042	0.029	?	0.015	0.0099
CCCNC(=O)CCc1c(C)nc2nc(C)nn2c1C	nt	-34	0.12	8	1	1	nt	nt	nt	nt	nt	nt
CCOC(=O)c1ccc(NC(=O)CSc2nc(C)cc(=O)[nH]2)cc1	3	-3	nt	-8	-18	2	0.0066	0.0043	0.032	0.0068	0.018	0.0092
O=C(Nc1ccc(Cc2ccncc2)cc1)c1ccc(S(=O)(=O)N2CCOCC2)cc1	7	-9	-1.3	10	-8	-5	nt	nt	nt	nt	nt	nt
COc1ccccc1NC(=O)c1ccccc1-c1nc(-c2ccccc2OC)no1	9	-26	4*	-20	-30	12	0.0081	0.0052	0.032	0.0035	0.019	0.011
